Source: PubChem BioAssay (The Scripps Research Institute Molecular Screening Center)
Compounds with a hit are over-represented: about 2.7% of the library has one in this group of screens.
OX1R antag-1: antagonists of human orexin 1 receptor (OX1R). AID 485270, 2010. Orexin/Hypocretin receptor type 1 (Homo sapiens), O43613. hit rate 1.8% among 330,000. inhibition, % at 6.6 µM. OX1R-expressing cells, FRET antagonist read-out; in the data active means inhibition mostly above about 38%, no sharp cut-off; inactive means mostly below about 40%;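 further: 0% = agonist challenge alone and 100% = reference antagonist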
Target sequence (O43613 whole entry, looked up): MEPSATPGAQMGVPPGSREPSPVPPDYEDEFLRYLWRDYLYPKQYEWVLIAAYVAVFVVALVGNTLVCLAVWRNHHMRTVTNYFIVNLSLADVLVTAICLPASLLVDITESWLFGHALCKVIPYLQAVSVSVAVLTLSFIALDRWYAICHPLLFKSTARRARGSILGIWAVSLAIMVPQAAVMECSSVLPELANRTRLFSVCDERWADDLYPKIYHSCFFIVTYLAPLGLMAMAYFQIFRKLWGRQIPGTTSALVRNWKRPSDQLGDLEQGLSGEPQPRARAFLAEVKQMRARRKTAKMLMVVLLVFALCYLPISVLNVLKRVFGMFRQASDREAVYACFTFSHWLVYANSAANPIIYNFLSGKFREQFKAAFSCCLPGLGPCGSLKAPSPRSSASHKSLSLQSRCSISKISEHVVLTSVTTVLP
OX1R antag-2: OX1R (HCRTR1) antagonists, primary screen, fluorescence, CHO/OX1R cells, Fluo-8 calcium, orexin A. Orexin/Hypocretin receptor type 1 (Homo sapiens), O43613. Fluo-8 calcium fluorescence. inhibition, % at 5 µM. hit rate 0.43% among 330,000;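 active means inhibition above its plate's threshold, mean inhibition of all tested compounds on the plate plus 3 SD, cut at about 37% in these data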;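 further: 0% = orexin A challenge wells and 100% = SB-334867-A antagonist wells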
V1R ag counter: agonists of human V1a receptor, primary screen, counter-screen for OXTR agonist project, fluorescence, CHO-V1R cells; Fluo-8 calcium fluorescence, agonist mode; 0% DMSO, 100% 3 nM vasopressin; activation, % at 3 µM; hit rate 0.25% among 320,000; AID 2797, 2010;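 active means activation above the mean activation of all tested compounds plus 3 SD, per screening run, cut at about 20% in these data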;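 further: signal is peak over basal fluorescence ratio across a 100 second FLIPR read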
OXTR ag: human OXTR agonists, primary screen, fluorescence, CHO-OTR cells, Fluo-8 calcium. Oxytocin receptor (Homo sapiens), P30559. Fluo-8 calcium fluorescence; normalized: DMSO 0%, oxytocin 100%. activation, % at 3 µM. hit rate 0.32% among 320,000. AID 2435, 2010;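 active means activation above the mean of all tested compounds plus 3 SD, cutoff set per screening run, cut at about 20% in these data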;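 further: peak over basal fluorescence ratio from a 100 s FLIPR kinetic read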
CHO parental Ca: ATP-evoked calcium signal inhibitors, parental CHO, primary screen, counter-screen for OX1R antagonist project, cell-based, fluorescence, Fluo-8 calcium dye; parental CHO-K1, ATP-induced calcium, Fluo-8 fluorescence; inhibition, % at 5.6 µM; hit rate 0.63% among 330,000;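 active means inhibition above that plate's mean sample inhibition plus 3 SD, cut at about 26% in these data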;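 further: 0% = ATP-challenged DMSO wells and 100% = DMSO wells without ATP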
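Material: parental CHO cells / Compound: single nominal dose of 5.6 µM per compound / Signal: Fluo-8 fluorescence / Replicates: singlicate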
OXTR potentiator: human OXTR potentiators, primary screen, fluorescence, CHO-OTR cells, Fluo-8 calcium. Fluo-8 calcium fluorescence, potentiator mode; 0% = oxytocin EC15, 100% = EC100. hit rate 0.061% among 320,000. activation, % at 3 µM. Oxytocin receptor (Homo sapiens), P30559;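 active means activation above that plate's cutoff, the mean activation of tested compounds plus 3 SD, cut at about 6.6% in these data, passing the limit was not always enough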;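 further: 100% uses oxytocin at 75 nM as the full agonist control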
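Assay system: CHO-OTR cells, human receptor / Also added: oxytocin at about EC15, sub-maximal agonist stimulus / Dosing: single dose, 3.0 µM nominal final compound concentration / Incubation: 6 min pre-incubation, 100 s read / Technique: Fluo-8 calcium dye fluorescence / Read-out: % activation vs EC15 and EC100 oxytocin / Benchmarks: EC15 oxytocin low, 75 nM oxytocin high / Replicates: singlicate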
Active calls of the source: *.

SMILES | OX1R antag-1 | OX1R antag-2 | V1R ag counter | OXTR ag | CHO parental Ca | OXTR potentiator
CCOc1ccc(-c2nc(CSCC(=O)N3CCN(c4cccc(OC)c4)CC3)c(C)o2)cc1 | 54* | 44* | 9 | 7 | 75* | -7
CCNC(=S)N1CCN(c2nc(-c3ccc(F)cc3)cs2)CC1 | 21 | 48* | 8 | 15 | 65* | -24
Cc1cc(S(=O)(=O)N2CCCOC2CNC(=O)C(=O)NCCc2ccco2)ccc1F (stereo unspecified) | 61* | 11 | 4 | 0 | -18 | -2
Cc1cccc(NC(=O)C2CCCCN2S(=O)(=O)c2ccccc2)c1C (stereo unspecified) | 33* | 5 | 1 | -1 | -16 | -6
COc1ccc2oc(=O)c(C(=O)NCc3ccc(F)cc3)cc2c1 | 17 | -21 | 3 | 0 | -5 | -9
Cc1nc(SC2CC(=O)N(c3ccccc3)C2=O)n[nH]1 (stereo unspecified) | -4 | 0 | 0 | 7 | -2 | -14
CC1CCN(C2=C(NS(=O)(=O)c3ccccc3)C(=O)c3ccccc3C2=O)CC1 | 62 | -32 | -1 | 0 | -26 | -2
O=C(C[C@@H]1C/C=C/CC[C@@H](Cc2ccc(F)cc2)C(=O)O[C@H](c2ccccc2)CNC1=O)NCCO | 4 | -33 | 1 | 0 | -14 | 1
CCOc1cc(/C=C2\CN(C)C/C(=C\c3ccc(O)c(OCC)c3)C2=O)ccc1O | -9 | -30 | 5 | 3 | -28 | 2
CC(NC(=O)[C@H](NC(=O)[C@@H]1Cc2ccccc2CN1)c1ccccc1)c1ccccc1 (stereo partly specified) | 50* | -16 | 2 | 1 | -16 | -6
CNC(=S)N(Cc1ccco1)Cc1cc2cc(OC)ccc2[nH]c1=O | 1 | -22 | 0 | 1 | -6 | -19
COc1cc(/C=C/C(=O)O)ccc1O | 13 | -3 | 0 | 1 | -2 | -2
COc1ccc(/C=N/Nc2nncn2N)cc1Br | 65* | 3 | 0 | 0 | -9 | 4
CC(C)c1ccc(OCc2ccc(C(=O)N3CCCC3)o2)cc1 | 3 | -25 | 4 | 1 | -7 | -10
O=C(CN1C(=O)NC2(CCCC2)C1=O)NCCN1C(=O)S/C(=C\c2ccccc2F)C1=O | 51* | -18 | 1 | -2 | -22 | -18
Cc1coc2c(C)c3oc(=O)c(CCC(=O)N[C@@H](C)C(=O)N[C@@H](Cc4ccccc4)C(=O)O)c(C)c3cc12 | 45* | -8 | -1 | -1 | -10 | 1
O=C(N/N=C/c1c(O)ccc2ccccc12)c1cccc(C(F)(F)F)c1 | 36 | 56* | 53* | 46* | 7 | -14
N#C/C(N=Nc1ccccc1O)=N\Nc1ccccc1O | 22 | 12 | 16 | 18 | 26 | -15
CCN(CC)S(=O)(=O)c1cccc(NC(=O)Nc2cccc(C(F)(F)F)c2)c1 | 39* | 20 | 9 | 16 | 59* | -8
O=C(CCCSc1nc2ccccc2[nH]1)N1CCN(c2ccc([N+](=O)[O-])cc2)CC1 | 36 | 59* | 9 | 11 | 50* | -11
CN(C)CCOC1c2ccccc2CCc2ccc3ccccc3c21 (stereo unspecified) | 2 | -22 | 1 | 8 | -19 | -4
COC(=O)c1sccc1NC(=O)c1ccc(C)cc1 | 23 | -32 | -1 | -2 | -14 | -11
CCSCCOC(=O)C1=C(C)N(C)C(=O)NC1c1ccc2c(c1)OCO2 (stereo unspecified) | 11 | -28 | 1 | -1 | -16 | -12
Oc1cc(NCCc2cccnc2)cc2cccnc12 | 66* | -26 | 2 | 2 | -14 | 1
CC1CC(C)(C)Nc2ccc(OC(=O)c3ccco3)cc21 (stereo unspecified) | 69* | -8 | 7 | 1 | -4 | -6
SMILES | OX1R antag-1 | OX1R antag-2 | V1R ag counter | OXTR ag | CHO parental Ca | OXTR potentiator
CC(C)(C)NC(=O)C(c1ccco1)N(Cc1ccc2c(c1)OCO2)C(=O)c1snc(C(N)=O)c1N (stereo unspecified) | 6 | -24 | 0 | 0 | -22 | -8
CC1CS(=O)(=O)CCN1N=Cc1ccc([N+](=O)[O-])o1 (stereo unspecified) | 53* | -5 | 1 | 1 | -6 | -5
O=C(Cc1ccc(Cl)cc1Cl)Nc1ccncc1Cl | 22 | 1 | 7 | 9 | 31* | -9
O=C(Nc1nc2c(s1)COc1ccccc1-2)c1cccs1 | 56* | -23 | 6 | 3 | -15 | -7
CC(C)(C)c1cc(O)c(C(C)(C)C)cc1O | 4 | 20 | 48* | 71* | 0 | -26
O=C(NCc1ccco1)c1cc(S(=O)(=O)N2CCCC2)ccc1Cl | 30 | -13 | 0 | -1 | -15 | -2
O=C(Nc1nc2c(s1)CCCC2=O)c1cnccn1 | 49* | -11 | 0 | 1 | 2 | -1
Cc1ccc(S(=O)(=O)Nc2cccc(C(=O)NCC(c3ccc(F)cc3)N3CCOCC3)c2)cc1 (stereo unspecified) | 36* | 15 | 0 | 2 | -17 | -2
O=C(Nc1cccc(-c2nc3ncccc3o2)c1)c1ccccc1 | 56* | -10 | 0 | -2 | -22 | -6
COc1cccc(/C=N/Nc2ccc(Cl)nn2)c1OC | 30 | -14 | 0 | 1 | 4 | -5
COc1ccc(C2=NOC(Cn3nc(C(=O)NCc4cccc(Br)c4)cc3-c3ccccc3)C2)cc1 (stereo unspecified) | 17 | 12 | 5 | 4 | 5 | -7
CCOc1ccc(-c2c(=O)n(OCc3ccccn3)c3ccccc3[n+]2[O-])cc1 | 62* | 5 | -1 | -2 | -8 | -12
Cc1[nH]c2ccccc2c1SCCNC(=O)c1ccc(Br)o1 | 66* | 24 | -1 | -2 | -25 | -7
Cc1nc(N2CCN(C(=O)c3ccco3)CC2)c2oc3ccccc3c2n1 | 61 | -8 | 2 | -1 | -22 | -5
Cc1cccc(-c2noc(CN(C(=O)c3c(-c4ccccc4Cl)noc3C)C(C)C)n2)c1 | 17 | -4 | 0 | -1 | 24 | -9
COc1ccc(NC(=O)CN(C)C(=O)c2cc(CN3C(=O)c4ccccc4C3=O)ccc2OC)cc1 | 12 | -23 | 0 | -1 | -26 | 4
CCC1(c2ccccc2)NC(=O)N(CC(=O)N2CCc3ccccc32)C1=O (stereo unspecified) | 4 | -11 | 4 | 11 | -19 | -12
C/C(=N\NC(=O)c1nnn(-c2nonc2N)c1CN(C)c1ccccc1)c1ccccc1O | 55* | 23 | 5 | 2 | 4 | -11
O=C(COC(=O)c1ccc([N+](=O)[O-])s1)Nc1ccccc1 | 72* | 6 | 1 | 1 | -2 | -11
Cc1ccc(C(=O)NC(=S)NNC(=O)c2ccccc2)cc1 | 7 | 11 | 89* | 82* | 15 | -23
